GPR7 antagonist: GPR7 receptor antagonists, primary screen, cell-based, fluorescence, single concentration; actives 1.1% (n = 290,000); inhibition, % at 4.4 µM; GPR7-expressing cells, fluorescence antagonist assay; Neuropeptides B/W receptor type 1 (Homo sapiens), P48145; AID 1861, 2009; in the data active = inhibition above about 16%, passing the limit was not always enough;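 also: cells stimulated with the agonist NPW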
Target sequence (P48145 whole entry, looked up): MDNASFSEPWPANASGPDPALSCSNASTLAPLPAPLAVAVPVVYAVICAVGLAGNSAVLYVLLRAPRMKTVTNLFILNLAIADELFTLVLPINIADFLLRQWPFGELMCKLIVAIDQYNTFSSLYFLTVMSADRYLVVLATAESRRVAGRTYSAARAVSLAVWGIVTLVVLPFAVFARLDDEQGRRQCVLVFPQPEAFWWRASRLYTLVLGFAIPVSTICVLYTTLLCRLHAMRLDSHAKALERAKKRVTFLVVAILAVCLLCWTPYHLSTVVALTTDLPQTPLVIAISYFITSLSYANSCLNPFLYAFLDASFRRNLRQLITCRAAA
CHO parental Ca: ATP-evoked calcium signal inhibitors, parental CHO, primary screen, counter-screen for OX1R antagonist project, cell-based, fluorescence, Fluo-8 calcium dye. parental CHO-K1, ATP-induced calcium, Fluo-8 fluorescence. inhibition, % at 5.6 µM. actives 0.63% (n = 330,000). AID 463079, 2010;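 active = inhibition above that plate's mean sample inhibition plus 3 SD, cut at about 26% in these data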
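Measured by: calcium-sensitive Fluo-8 fluorescence / Test system: CHO parental line / Controls: ATP-challenged DMSO wells low, unchallenged DMSO wells high / Measure: % inhibition / Compound: single nominal dose of 5.6 µM per compound / Replicates: single well per compound, no replicates / Reagent: ATP as calcium-mobilizing challenge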
OX1R antag-1: antagonists of human orexin 1 receptor (OX1R) | OX1R-expressing cells, FRET antagonist read-out | inhibition, % at 6.6 µM | actives 1.8% (n = 330,000) | AID 485270, 2010; in the data active = inhibition mostly above about 38%, no sharp cut-off; inactive = mostly below about 40%
OX1R antag-2: OX1R (HCRTR1) antagonists, primary screen, fluorescence, CHO/OX1R cells, Fluo-8 calcium, orexin A; Orexin/Hypocretin receptor type 1 (Homo sapiens), O43613; Fluo-8 calcium fluorescence; inhibition, % at 5 µM; actives 0.43% (n = 330,000);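 active = inhibition above its plate's threshold, mean inhibition of all tested compounds on the plate plus 3 SD, cut at about 37% in these data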
MPTP block: mitochondrial permeability transition pore inhibitors, primary screen, biochemical, isolated mouse mitochondria, absorbance; Ca2+ swelling absorbance, 30 min; actives 1.4% (n = 360,000); inhibition, % at 10 µM; AID 602449, 2012;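 active = inhibition of 50% or more, scaled per plate between neutral and stimulator controls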
MPTP counter: fluorescence retest of MPTP screen hits in isolated mitochondria, single concentration. inhibition, % at 10 µM. actives 78% (n = 5,000). AID 624504, 2012. shares compounds with MPTP block. membrane potential, Rhodamine 123 fluorescence; in the data active = inhibition above about 22%
MPTP abs DR: mitochondrial permeability transition pore inhibitors, dose response, biochemical, absorbance, uHTS hits | actives 58% (n = 780) | IC50, µM | shares compounds with MPTP block | isolated mitochondria swelling; in the data active = IC50 below about 20 µM
MPTP cs DR: fluorescent counter-screen in isolated mitochondria, dose response, counter-screen for MPTP inhibitor project, biochemical, fluorescence, uHTS hits; shares compounds with MPTP block; isolated mitochondria counterscreen, fluorescence read-out; IC50, µM; actives 49% (n = 780); AID 651564, 2012; in the data active = IC50 below about 80 µM
Each line names hits and unclear results; the compound was inactive in the other large screens (follow-up assays come after a bar, where shown). Only some compounds are listed: those with a hit (about 3.8% of all), similar ones and a draw of the others.

O=C(Nc1ccccc1NC(=O)c1c(F)c(F)c(F)c(F)c1F)c1c(F)c(F)c(F)c(F)c1F	MPTP block 93.1 | MPTP counter 94.8
Cc1cc(Nc2ccccc2)nc(NCc2ccccc2)n1	GPR7 antagonist 36.5, MPTP block 90.1 | MPTP counter 91.8
CCOc1ccc(C(=O)NCCC2=CCCCC2)cc1OCC	none
N/C(=N\OC(=O)COc1ccc2ccccc2c1)c1cccnc1	MPTP block 60.8 | MPTP counter 83.6
NC(N)=Nc1nc(-c2ccccc2)c2cc(F)ccc2n1	MPTP block 82.1 | MPTP counter inactive | MPTP abs DR 6.17 | MPTP cs DR 46.8
Cc1cccc(CC(=O)c2c[nH]c3ccccc23)c1	none (no result: OX1R antag-2)
O=c1/c(=C\c2cccn2-c2ccccc2)sc2nc3ccccc3n12	none (no result: CHO parental Ca, OX1R antag-1, OX1R antag-2)
O=C(NCc1ccco1)c1cc(S(=O)(=O)N2CCCC2)ccc1Cl	none
Cc1ccc(C)c(N2CCN(C(=O)c3ccc(NS(=O)(=O)c4c(C)noc4C)cc3)CC2)c1	none
CN1CCN(C(=O)c2ccc(Cl)c(S(=O)(=O)N3CCCCC3)c2)CC1	none
O=[N+]([O-])c1cc(C(F)(F)F)cc([N+](=O)[O-])c1NCCNC(=S)Nc1ccc(Cl)c(Cl)c1	MPTP block 75.6 | MPTP counter 69.2
COc1ccc(CN(C)Cc2c(O)ccc3cc(Br)ccc23)cc1OC	MPTP block 68.5 | MPTP counter 50.4
COCCOC(=O)c1cc(C(=O)c2cc(Cl)ccc2O)coc1=N	none
S=C(NCc1cccnc1)Nc1ccc(Oc2ccccc2)cc1	MPTP block 69 | MPTP counter 60
CC[C@H](C)Cc1cn([C@@H](CCCN=C(N)N)C(=O)NCCCCCCCCCCC(=O)N2CCNCC2)nn1	MPTP block 86 (no result: GPR7 antagonist) | MPTP counter inactive | MPTP abs DR 11 | MPTP cs DR 76
Cc1onc(-c2ccccc2)c1C(=O)OCC(=O)NC(=O)c1ccccc1	none (no result: GPR7 antagonist)
O=C(Nc1ccc(Cl)c(Cl)c1)Nc1nnc(CC2=CCCCC2)s1	MPTP block 89 | MPTP counter inactive | MPTP abs DR 3.5 | MPTP cs DR <2.5
O=c1[nH]nc(SCc2nnc(-c3cccc(Cl)c3)o2)n1C1CCCCC1	MPTP block 72.7 | MPTP counter 33.0
CCOC(=O)c1oc2ccc(Br)cc2c1NC(=O)CN1CCN(C)CC1	MPTP block 69.4 | MPTP counter inactive
COc1ccc(C(=O)C2CCCN(Cc3cccn3-c3ccccn3)C2)c(OC)c1 (configuration not stated)	none
Cc1nn(-c2ccccc2)c(Cl)c1/C=N/NC(=O)c1ccccc1NS(=O)(=O)c1cccs1	MPTP block 88 | MPTP counter 66
O=C(N/N=C/c1cc(Cl)cc([N+](=O)[O-])c1O)c1ccccc1NS(=O)(=O)c1cccs1	MPTP block 84 | MPTP counter 26
CCOC(=O)[C@]12CCCC=C1N(Cc1ccc3c(c1)OCO3)C(=O)[C@H](CC(=O)NCc1ccc(C)o1)C2	none (no result: GPR7 antagonist, CHO parental Ca, OX1R antag-1, OX1R antag-2)
O=C(Nc1cccc(S(=O)(=O)Nc2ccc(Cl)cc2)c1)c1cc2c(s1)CCCC2	MPTP block 97 | MPTP counter 83
CC1(C)CC(=O)C(C=NCC2CCN(C(=S)Nc3cccc(Cl)c3)CC2)=C(O)C1	none
Cc1c(Br)cnn1C(C)C(=O)N1CCN(c2ccc(F)cc2)CC1 (configuration not stated)	none (no result: GPR7 antagonist)
S=C(Nc1ccc(Cc2ccncc2)cc1)Nc1cccc(Cl)c1	MPTP block 93 | MPTP counter 81
CN(C)CCC(=O)c1ccc(Cl)cc1	MPTP block 99 | MPTP counter inactive | MPTP abs DR 10 | MPTP cs DR inactive
C=CCN1C(=O)C2C(C(=O)NC)C3C=CC2(O3)C1C(=O)NCc1ccc(OC)cc1 (configuration not stated)	none
CCC(=O)Nc1ccc(C(=O)Nc2ccc3c(c2)OCO3)cc1	none
CCOc1ccc(C2C=C(c3ccc(C)cc3)Nc3nnnn32)cc1 (configuration not stated)	MPTP block 73 | MPTP counter 26
Clc1ccc2nc(C3CCCCC3)c(CC3CCCCC3)n2c1	none (no result: GPR7 antagonist, CHO parental Ca, OX1R antag-1, OX1R antag-2)
COC(=O)[C@H](NC(=O)c1cc([C@@H](NC(=O)OC(C)(C)C)C(C)C)sc1N)C(C)C	none (no result: GPR7 antagonist, CHO parental Ca, OX1R antag-1, OX1R antag-2)
CCCCNC(=O)C1c2ccccc2OCC(=O)N1Cc1cccnc1 (configuration not stated)	none (no result: GPR7 antagonist, CHO parental Ca, OX1R antag-1, OX1R antag-2)
COCCOc1cc(Nc2nnc(C(F)(F)F)s2)c(Cl)cc1Cl	MPTP block 80 | MPTP counter 90
CC(=C/c1ccccc1)/C=N/NC(=O)CSc1nc(C)cc(C)n1	MPTP block 62 | MPTP counter 33
C/C(Cn1nnc2ccccc21)=N\NC(=O)c1ccc(Br)cc1	none
COCCn1c(SCC(=O)N2CCOCC2)nc2ccccc2c1=O	none
Cc1c(C(C)C)c(=O)n(-c2ccc(S(=O)(=O)NCc3ccccc3)cc2)n1C	MPTP block 96 | MPTP counter 83
O=C(CN1C(=O)c2ccc([N+](=O)[O-])cc2C1=O)Nc1nccs1	none
COC(=O)[C@@]12C[C@@H](CC(=O)NCc3cccs3)C(=O)N(Cc3ccco3)C1=CCC(C)(C)C2	none (no result: GPR7 antagonist, CHO parental Ca, OX1R antag-1, OX1R antag-2)
N#Cc1nc(-c2ccccc2)oc1NCc1ccco1	none
O=C(CSc1nc(-c2ccc(F)cc2)cc(C(F)(F)F)n1)NCc1cccs1	none
O=C(COC(=O)c1ccc(O)cc1)NCC1CCCO1 (configuration not stated)	none
CC(C)CC1=NN2C(=N)/C(=C\c3coc4ccccc4c3=O)C(=O)N=C2S1	MPTP block 85.9 (no result: CHO parental Ca, OX1R antag-1, OX1R antag-2) | MPTP counter 81.5
COC(=O)c1ccccc1NC(=O)COC(=O)c1ccccc1N=Nc1ccc(N(C)C)cc1	none
OC(CN1CCCCCC1)CN(c1ccccc1)c1ccccc1 (configuration not stated)	MPTP block 67 | MPTP counter 51
O=C1NC[C@@H](CCCCN2C[C@H](Cc3ccc(O)cc3)N(CCC3CCCCC3)C(=O)C2=O)N(Cc2ccccc2)C1=O	none (no result: GPR7 antagonist, CHO parental Ca, OX1R antag-1, OX1R antag-2)
C[C@H](NS(=O)(=O)OCC(Cl)(Cl)Cl)C1CC1c1ccccc1 (some centres not stated)	none
COCC1CCCCN1C(=O)c1cc(COc2ccc3ncccc3c2)on1 (configuration not stated)	CHO parental Ca 46.9, OX1R antag-2 55.1, MPTP block 99.9 | MPTP counter 101.4
Clc1cccc(CN2CCc3c([nH]c4ccccc34)C2)c1	none
CCN(CC)C(=O)[C@H]1CC(CC(=O)NCc2cccc(C(F)(F)F)c2)C(=O)N2CCc3c([nH]c4ccccc34)[C@]12C (some centres not stated)	MPTP block 61.1 (no result: GPR7 antagonist) | MPTP counter inactive | MPTP abs DR inactive | MPTP cs DR 63.5
CC(=O)c1c(C)[nH]c(C(=O)OCC(=O)Nc2ccc(C)cc2[N+](=O)[O-])c1C	CHO parental Ca 45, MPTP block 100 | MPTP counter 90

Screens (PubChem)
